Measurements: ChEMBL document CHEMBL3817760, “Design, synthesis and evaluation of novel indandione derivatives as multifunctional agents with cholinesterase inhibition, anti-β-amyloid aggregation, antioxidant and neuroprotection properties against Alzheimer's disease” (Bioorg Med Chem, 2016)
Activity calls are given as the source filed them. The calls are words filed in the database; no cut-off is given here.

Columns and labels:
Cholinesterase = Cholinesterase (Equus caballus, UniProt P81908); assay: Inhibition of equine serum BuChE using butyrylthiocholine iodide as substrate preincubated for 5 mins followed by substrate addition measured after 2 mins by Ellman's method
Summary of the method: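 BuChE from equine serum (0.06 U/mL) in 0.1 M phosphate buffer pH 8.0, compounds diluted from ethanol stocks to 1-100 µM final, standing 5 min before DTNB. Started with 0.075 M butyrylthiocholine; A412 read 2 min later at 25°C. Enzyme-free blanks and inhibitor-free full-activity controls included. Triplicates; IC50 from nonlinear regression of concentration-inhibition data.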

[1] = molecular target: T1, Amyloid-beta precursor protein (Homo sapiens, UniProt P05067); assay: Inhibition of self-induced amyloid beta (1 to 42) (unknown origin) aggregation at 25 uM incubated for 48 hrs measured after 5 mins by thioflavin-T fluorescence assay
Summary of the method: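 Aβ1-42 pretreated with HFIP, then diluted in 50 mM phosphate buffer pH 7.4 to 25 μM final. Incubated ± compound (25 μM) at 37°C for 48 h, then diluted in 50 mM glycine–NaOH pH 8.0 containing 5 μM thioflavin-T. Fluorescence read 5 min later (ex 450/em 485 nm). Inhibition % = (1−IFi/IFc)×100 after background subtraction; triplicate.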

Acetylcholinesterase = Acetylcholinesterase (Electrophorus electricus, UniProt O42275); assay: Inhibition of electric eel AChE using acetylthiocholine iodide as substrate preincubated for 5 mins followed by substrate addition measured after 2 mins by Ellman's method
[2] = Selectivity index, ratio of IC50 for equine serum BuChE to IC50 for electric eel AChE
Summary of the method: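 Ratio of IC50 values from the modified Ellman assay. Equine serum BuChE (0.06 U/mL) and electric eel AChE (0.22 U/mL), each in 0.1 M phosphate pH 8.0 with DTNB and 0.075 M thiocholine substrate, A412 at 2 min, 25°C. IC50s were means of three experiments.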

SH-SY5Y [3] = assay: Neuroprotective activity against amyloid beta (1 to 42)-induced neurotoxicity in human SH-SY5Y cells assessed as cell viability treated for 24 hrs measured after 48 hrs by MTT assay; assay type: functional, cell-based
Summary of the method: (§1)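 Aβ1-42 treated with HFIP (1 mg/ml), sonicated, left 24 h at room temperature and lyophilized; film dissolved in DMSO. SH-SY5Y cells plated at 2 × 10^4/well and allowed to attach 24 h. Aβ (25 μM) added ± compound (5-20 μM) in fresh medium. Viability measured by MTT as % of control after 48 h (methods; text says 24 h co-treatment). Morphology imaged by phase-contrast microscopy.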

SH-SY5Y [4] = assay: Neuroprotective activity against H2O2-induced neurotoxicity in human SH-SY5Y cells assessed as cell viability after 24 hrs by MTT assay relative to control; assay type: functional, cell-based
Summary of the method: (§2)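 SH-SY5Y cells seeded at 2 × 10^4/well and incubated 24 h. Medium then replaced with serum-free DMEM containing 200 μM H2O2 plus compound (5, 10, 20 μM) at 37°C for 24 h. Viability measured by MTT as % of untreated control, and morphology photographed under phase-contrast microscopy. Mean ± S.D of three experiments in triplicate; ANOVA with Bonferroni test.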

SH-SY5Y [5] = assay: Neuroprotective activity against H2O2-induced neurotoxicity in human SH-SY5Y cells assessed as change in cell morphology at 20 uM after 24 hrs by phase contrast microscopy; assay type: functional, cell-based; summary of the method: as §2
[6] = Cytotoxicity against human SH-SY5Y cells assessed as cell viability at 75 uM after 48 hrs by MTT assay; assay type: cell-based; settings: read-out: Activity
Summary of the method: (§3)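 SH-SY5Y cells grown in DMEM with 10% FBS and 1% penicillin-streptomycin at 37°C, 5% CO2. Plated at 2000 cells/well and cultured 24 h, then exposed 48 h to compound at 1-100 μM (DMSO stock diluted in complete medium). MTT added for 4 h, formazan dissolved in DMSO, absorbance read at 570 nm (reference 630 nm). Triplicates; three independent experiments.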

SH-SY5Y [7] = assay: Antioxidant activity in human SH-SY5Y cells assessed as inhibition of H2O2-induced ROS production at 10 to 20 uM after 24 hrs by DCFH-DA fluorescent assay; assay type: functional, cell-based
Summary of the method: (§4)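 SH-SY5Y cells seeded at 2 × 10^4/well and exposed 24 h to H2O2 (200 μM) with or without compound at 5, 10 and 20 μM. Intracellular ROS then probed with DCFH-DA for 20 min and total DCF fluorescence read on a plate reader. Mean ± S.D of three experiments, each in triplicate; one-way ANOVA with Bonferroni test.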

[8] = Cytotoxicity against human SH-SY5Y cells assessed as cell viability at 10 uM after 48 hrs by MTT assay; assay type: cell-based; settings: read-out: Activity; summary of the method: as §3
[9] = molecular target: T1, Amyloid-beta precursor protein; assay: Inhibition of self-induced amyloid beta (1 to 42) (unknown origin) aggregation incubated for 48 hrs measured after 5 mins by thioflavin-T fluorescence assay
SH-SY5Y [10] = assay: Neuroprotective activity against H2O2-induced cell death in human SH-SY5Y cells at 20 uM after 24 hrs by phase contrast microscopy; assay type: functional, cell-based; summary of the method: as §2
[11] = Cytotoxicity against human SH-SY5Y cells assessed as cell viability at 25 uM after 48 hrs by MTT assay; assay type: cell-based; settings: read-out: Activity; summary of the method: as §3
[12] = Cytotoxicity against human SH-SY5Y cells assessed as cell viability at 100 uM after 48 hrs by MTT assay; assay type: cell-based; settings: read-out: Activity; summary of the method: as §3
[13] = Cytotoxicity against human SH-SY5Y cells assessed as cell viability at 5 uM after 48 hrs by MTT assay; assay type: cell-based; settings: read-out: Activity; summary of the method: as §3
[14] = molecular target: T1, Amyloid-beta precursor protein; assay: Inhibition of amyloid beta (1 to 42) (unknown origin) aggregation at 25 uM after 72 hrs by transmission electron microscopy
Summary of the method: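 Aβ1-42 stock diluted in 20 mM phosphate buffer (pH 7.4) at 4°C, then incubated at 37°C with or without compound. Final concentrations per methods: peptide 50 μM, compound 25 μM; figure legend gives 25 μM each. Incubation time given as 48 h (methods) and 72 h (text). Samples placed on carbon-coated grids, stained with 1% uranyl acetate and imaged by TEM.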

[15] = Cytotoxicity against human SH-SY5Y cells assessed as cell viability at 50 uM after 48 hrs by MTT assay; assay type: cell-based; settings: read-out: Activity; summary of the method: as §3
[16] = molecular target: Acetylcholinesterase (Electrophorus electricus) (UniProt O42275); assay: Mixed type inhibition of electric eel AChE at 10 to 40 nM preincubated with enzyme for 15 mins followed by substrate addition by Lineweaver-Burk plot analysis
Summary of the method: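 Electric eel AChE with the compound, preincubated at 37°C for 15 min before substrate addition. Reciprocal (Lineweaver-Burk) plots were drawn, and their slopes were plotted against inhibitor concentration in a weighted analysis. Ki was taken as the ratio of plot intercept to slope.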

[17] = Cytotoxicity against human SH-SY5Y cells assessed as cell viability at 1 uM after 48 hrs by MTT assay; assay type: cell-based; settings: read-out: Activity; summary of the method: as §3
SH-SY5Y [18] = assay: Cytotoxicity against human SH-SY5Y cells assessed as decrease in cell viability up to 100 uM after 24 hrs by MTT assay; assay type: cell-based
[19] = molecular target: T1, Amyloid-beta precursor protein; assay: Potency index, ratio of curcumin IC50 to compound IC50 for self-induced amyloid beta (1 to 42) (unknown origin) aggregation
SH-SY5Y [20] = assay: Neuroprotective activity against amyloid beta (1 to 42)-induced neurotoxicity in human SH-SY5Y cells assessed as change in cell morphology at 20 uM after 24 hrs by phase contrast microscopy; assay type: functional, cell-based; summary of the method: as §1
SH-SY5Y [21] = assay: Antioxidant activity in human SH-SY5Y cells assessed as inhibition of H2O2-induced ROS production after 24 hrs by DCFH-DA fluorescent assay; assay type: functional, cell-based; summary of the method: as §4
SH-SY5Y [22] = assay: Cytotoxicity against human SH-SY5Y cells assessed as decrease in cell viability after 48 hrs by MTT assay; assay type: cell-based; summary of the method: as §3
SH-SY5Y [23] = assay: […] in human SH-SY5Y cells at 5 to 20 uM after 24 hrs by DCFH-DA fluorescent assay; assay type: ADME, cell-based

T1 sequence (P05067 whole entry): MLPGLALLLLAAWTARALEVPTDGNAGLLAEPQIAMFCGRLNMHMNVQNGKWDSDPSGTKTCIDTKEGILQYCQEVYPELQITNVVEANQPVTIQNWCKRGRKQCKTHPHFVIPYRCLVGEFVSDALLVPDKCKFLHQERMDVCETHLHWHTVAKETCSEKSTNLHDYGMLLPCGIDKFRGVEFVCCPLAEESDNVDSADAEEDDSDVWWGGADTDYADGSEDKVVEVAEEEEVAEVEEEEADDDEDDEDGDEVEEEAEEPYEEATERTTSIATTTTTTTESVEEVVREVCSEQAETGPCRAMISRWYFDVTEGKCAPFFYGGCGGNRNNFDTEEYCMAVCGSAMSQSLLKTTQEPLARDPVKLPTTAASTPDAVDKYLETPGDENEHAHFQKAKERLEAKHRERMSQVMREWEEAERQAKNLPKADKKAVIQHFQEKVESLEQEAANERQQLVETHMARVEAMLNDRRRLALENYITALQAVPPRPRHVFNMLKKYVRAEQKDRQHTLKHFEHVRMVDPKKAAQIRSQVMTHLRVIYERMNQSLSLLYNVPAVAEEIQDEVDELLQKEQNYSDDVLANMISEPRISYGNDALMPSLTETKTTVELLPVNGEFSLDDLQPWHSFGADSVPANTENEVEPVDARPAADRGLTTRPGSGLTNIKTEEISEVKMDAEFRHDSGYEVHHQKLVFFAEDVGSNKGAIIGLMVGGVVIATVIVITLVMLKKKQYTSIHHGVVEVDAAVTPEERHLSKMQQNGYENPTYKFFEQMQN
Sequence of Cholinesterase (P81908 whole entry): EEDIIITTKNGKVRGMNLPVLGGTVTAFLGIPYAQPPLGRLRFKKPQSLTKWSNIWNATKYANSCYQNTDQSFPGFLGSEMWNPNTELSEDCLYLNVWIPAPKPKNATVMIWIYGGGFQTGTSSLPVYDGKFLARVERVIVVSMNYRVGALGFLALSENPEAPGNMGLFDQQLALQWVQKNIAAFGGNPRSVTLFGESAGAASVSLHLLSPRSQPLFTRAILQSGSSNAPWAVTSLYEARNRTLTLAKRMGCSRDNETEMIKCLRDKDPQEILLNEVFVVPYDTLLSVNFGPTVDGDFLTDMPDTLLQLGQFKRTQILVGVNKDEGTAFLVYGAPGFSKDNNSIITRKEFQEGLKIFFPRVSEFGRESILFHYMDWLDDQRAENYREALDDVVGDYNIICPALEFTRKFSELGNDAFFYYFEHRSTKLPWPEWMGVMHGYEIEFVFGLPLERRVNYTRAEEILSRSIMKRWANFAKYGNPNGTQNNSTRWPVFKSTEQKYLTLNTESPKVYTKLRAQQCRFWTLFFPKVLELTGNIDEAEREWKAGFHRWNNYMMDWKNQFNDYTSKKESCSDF
Sequence of Acetylcholinesterase (O42275 whole entry): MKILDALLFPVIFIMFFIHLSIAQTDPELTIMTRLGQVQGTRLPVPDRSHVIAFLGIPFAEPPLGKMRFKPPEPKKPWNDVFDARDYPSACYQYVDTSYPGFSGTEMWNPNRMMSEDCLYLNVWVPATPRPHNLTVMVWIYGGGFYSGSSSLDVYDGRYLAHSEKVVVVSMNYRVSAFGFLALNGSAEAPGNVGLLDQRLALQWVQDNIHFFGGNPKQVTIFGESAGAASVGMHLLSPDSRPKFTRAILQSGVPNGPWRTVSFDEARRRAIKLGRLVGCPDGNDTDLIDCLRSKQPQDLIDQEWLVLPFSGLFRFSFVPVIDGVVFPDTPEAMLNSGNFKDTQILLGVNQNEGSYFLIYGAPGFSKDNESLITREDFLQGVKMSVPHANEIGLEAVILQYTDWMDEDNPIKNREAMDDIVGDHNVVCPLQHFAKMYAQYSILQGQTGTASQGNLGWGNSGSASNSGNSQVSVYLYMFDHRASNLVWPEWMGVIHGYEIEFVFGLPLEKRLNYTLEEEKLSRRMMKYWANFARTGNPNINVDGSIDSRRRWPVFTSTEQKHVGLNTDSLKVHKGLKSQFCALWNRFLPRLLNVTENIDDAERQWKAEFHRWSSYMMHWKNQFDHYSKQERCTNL
Sequence of Acetylcholinesterase (Electrophorus electricus) (O42275 24-633 limits assumed): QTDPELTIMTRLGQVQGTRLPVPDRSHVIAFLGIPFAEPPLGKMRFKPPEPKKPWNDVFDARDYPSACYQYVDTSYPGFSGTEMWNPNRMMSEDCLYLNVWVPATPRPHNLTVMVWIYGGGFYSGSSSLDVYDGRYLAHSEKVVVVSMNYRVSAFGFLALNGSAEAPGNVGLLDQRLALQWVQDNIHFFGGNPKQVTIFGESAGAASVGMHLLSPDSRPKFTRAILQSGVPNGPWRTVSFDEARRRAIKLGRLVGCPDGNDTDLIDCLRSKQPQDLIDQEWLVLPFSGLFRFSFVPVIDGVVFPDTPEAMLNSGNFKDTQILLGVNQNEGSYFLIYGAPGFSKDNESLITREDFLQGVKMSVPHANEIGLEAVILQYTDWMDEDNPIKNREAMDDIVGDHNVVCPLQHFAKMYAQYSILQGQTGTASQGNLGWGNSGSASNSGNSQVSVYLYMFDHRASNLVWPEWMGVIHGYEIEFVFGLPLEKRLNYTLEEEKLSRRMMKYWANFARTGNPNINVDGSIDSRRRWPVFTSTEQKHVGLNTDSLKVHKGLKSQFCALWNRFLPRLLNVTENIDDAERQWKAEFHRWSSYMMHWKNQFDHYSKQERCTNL

Compound	IC50 (Cholinesterase) [nM]	inhibition [1] [%]	IC50 (Acetylcholinesterase) [nM]	Ratio IC50 [2]	further results
Cc1ccc(N2CCN(c3ccc(C=C4C(=O)c5ccccc5C4=O)cc3)CC2)cc1	392	62.4	251	1.5	–
O=C1C(=Cc2ccc(N3CCN(c4ccccn4)CC3)cc2)C(=O)c2ccccc21	880	70.9	112	7.8	–
O=C1C(=Cc2ccc(N3CCN(c4ncccn4)CC3)cc2)C(=O)c2ccccc21	2780	80.9	36	77.1	Activity (SH-SY5Y [3]): Dose-dependent effect; Activity (SH-SY5Y [4]): Dose-dependent effect; Activity (SH-SY5Y [5]): Active; viability at 48 h, 75 µM [6]: 86.3%; inhibition (SH-SY5Y [7]): Active; viability at 48 h, 10 µM [8]: 95.3%; IC50 [9]: 10100 nM; Activity (SH-SY5Y [10]): Active; viability at 48 h, 25 µM [11]: 93.9%; viability at 48 h, 100 µM [12]: 82.3%; viability at 48 h, 5 µM [13]: 96.4%; inhibition [14]: Active; viability at 48 h, 50 µM [15]: 89.6%; inhibition [16]: Active; viability at 48 h, 1 µM [17]: 98.1%; Activity (SH-SY5Y [18]): Non-toxic; Ratio IC50 [19]: 1.5; Activity (SH-SY5Y [20]): Active
O=C1C(=Cc2ccc(N3CCN(c4ccc(F)cc4)CC3)cc2)C(=O)c2ccccc21	5130	61.8	173	29.6	–
O=C1C(=Cc2ccc(N3CCN(C(=O)c4ccccc4)CC3)cc2)C(=O)c2ccccc21	13400	53.9	14200	0.9	–
O=C1C(=Cc2ccc(N3CCN(c4ccccc4)CC3)cc2)C(=O)c2ccccc21	4660	57.3	2440	1.9	–
O=C1C(=Cc2ccc(N3CCN(Cc4ccc5c(c4)OCO5)CC3)cc2)C(=O)c2ccccc21	4250	71.8	131	33.8	–
O=C1C(=Cc2ccc(N3CCN(C(=O)c4ccco4)CC3)cc2)C(=O)c2ccccc21	2610	82.2	48	54.2	Activity (SH-SY5Y [3]): Dose-dependent effect; Activity (SH-SY5Y [4]): Dose-dependent effect; Activity (SH-SY5Y [5]): Active; viability at 48 h, 75 µM [6]: 86.3%; viability at 48 h, 10 µM [8]: 95.3%; IC50 [9]: 9200 nM; Activity (SH-SY5Y [10]): Active; viability at 48 h, 25 µM [11]: 93.9%; viability at 48 h, 100 µM [12]: 82.3%; viability at 48 h, 5 µM [13]: 96.4%; inhibition [14]: Active; inhibition (SH-SY5Y [21]): Dose-dependent effect; viability at 48 h, 50 µM [15]: 89.6%; viability at 48 h, 1 µM [17]: 98.1%; Activity (SH-SY5Y [18]): Non-toxic; Activity (SH-SY5Y [22]): Dose-dependent effect; Ratio IC50 [19]: 1.5; Activity (SH-SY5Y [23]): Non-toxic; Activity (SH-SY5Y [20]): Active
O=C1C(=Cc2ccc(N3CCN(C(c4ccccc4)c4ccccc4)CC3)cc2)C(=O)c2ccccc21	3350	80.6	61	54.9	IC50 [9]: 11800 nM; Ratio IC50 [19]: 1.5
O=C1C(=Cc2ccc(N3CCN(c4ccc(C(F)(F)F)cc4)CC3)cc2)C(=O)c2ccccc21	2140	74.9	141	15.1	–
Cc1ccc(N2CCN(c3ccc(C=C4C(=O)c5ccccc5C4=O)cc3)CC2)c(C)c1	415	69.9	298	1.39	–
O=C1C(=Cc2ccc(N3CCN(c4ccc(Cl)cc4)CC3)cc2)C(=O)c2ccccc21	1110	60.8	231	4.8	–
